SMILES strings stand for the structures. The source made the active and inactive calls. The calls are words filed in the database; no cut-off is given here.

Data set [1] deals with T1, Phospholipase A2, membrane associated (Homo sapiens) (UniProt P14555).
T1 sequence (whole entry): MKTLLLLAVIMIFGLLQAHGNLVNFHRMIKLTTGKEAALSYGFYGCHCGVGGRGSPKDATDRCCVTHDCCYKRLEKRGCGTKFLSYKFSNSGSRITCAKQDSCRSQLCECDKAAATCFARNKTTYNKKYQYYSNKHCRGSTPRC
Nature of the data set: Inhibition of human synovial recombinant group 2A sPLA2 at 10 uM. Put shortly: (§1)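 Compound tested at 10 µM in ethanol (vehicle 1%). Enzyme preincubated 5 min at 37 °C in Tris–HCl, 1 mM CaCl₂, pH 7.5, then incubated 15 min with [³H]oleate-labelled, autoclaved E. coli CECT 101 membranes. Released radioactivity counted. Percent inhibition versus vehicle control, mean ± SEM, n = 6. Enzymes: human recombinant synovial group IIA; porcine pancreatic group IB.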

The next data set concerns Apis mellifera. Kind of data set: Inhibition of bee venom group 3 sPLA2 at 10 uM. Put shortly: (§2)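 Radiometric sPLA2 assay with membranes of E. coli CECT 101 labelled by growth with [3H]oleic acid, then autoclaved. Enzyme in Tris–HCl, 1 mM CaCl2, pH 7.5, preincubated 5 min at 37 °C with compound in ethanol (vehicle 1%), then 15 min with the labelled membranes. Released radioactivity counted. Percent inhibition versus vehicle control, mean ± SEM, n = 6.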

The subject of data set [2] is RAW264.7. Kind of data set: Inhibition of LPS-stimulated PGE2 production in mouse RAW264.7 cells at 10 uM after 20 hrs by radioimmunoassay. The format is functional. The conditions noted are these: RAW264.7, 20 h. In a few lines:
(§3)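 Murine RAW 264.7 macrophages, 1.5 × 10⁶ cells/mL, given 1 µg/mL E. coli 0111:B4 LPS at 37 °C for 20 h with compound in ethanol (vehicle ethanol 1%). Supernatant PGE₂ measured by radioimmunoassay. Mean ± SEM, n = 6. IC₅₀ from at least four significant concentrations. ANOVA then Dunnett's t-test.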

For another data set, the system named is Naja naja. Kind of data set: Inhibition of Naja naja venom group 1A sPLA2 at 10 uM. In a few lines:
as §2

For data set [3], the system named is RAW264.7. Nature of the data set: Cytotoxicity against mouse RAW264.7 cells at 10 uM after 20 hrs by MTT assay. In kind it is cell-based. Particulars: raw264.7, 20 h. Put shortly: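 RAW 264.7 macrophages (1.5 × 10⁶ cells/mL) co-incubated with 1 µg/mL E. coli 0111:B4 LPS at 37 °C for 20 h, compound added in ethanol (ethanol alone as control). Viability read by mitochondrial reduction of MTT to formazan.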

A further data set is filed under the species Sus scrofa. Kind of data set: Inhibition of pig pancreas group 1B sPLA2 at 10 uM. In a few lines: as §1
The test system of data set [4] is RAW264.7. Nature of the data set: Inhibition of LPS-stimulated microsomal prostaglandin E synthase 1 expression in mouse RAW264.7 cells by Western blot. In kind it is functional, cell-based. Put shortly: (§4)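 Cells were RAW 264.7 at 1.5 × 10⁶ cells/mL, 18 h with LPS 1 µg/mL and compound at 1 or 10 µM; dexamethasone as reference. Lysis in HEPES pH 8.0 buffer with protease/phosphatase inhibitors, spin 10,000g 15 min 4 °C. COX-2 taken from total fraction, mPGES-1 from microsomal fraction. 50 µg protein per lane on SDS–15% PAGE, PVDF, polyclonal antibodies (COX-2 1/1000, mPGES-1 1/200). β-actin loading control. Bands expressed relative to LPS control. Two experiments.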

In data set [5] the test system is RAW264.7. Kind of data set: Inhibition of LPS-stimulated COX2 expression in mouse RAW264.7 cells by Western blot. In kind it is functional, cell-based. Put shortly:
as §4
(Immunoblotting shows a protein as a band on a membrane.)

The test system of data set [6] is RAW264.7. Nature of the data set: Inhibition of LPS-stimulated PGE2 production in mouse RAW264.7 cells after 20 hrs by radioimmunoassay. The conditions noted are these: RAW264.7, 20 h. In kind it is functional, cell-based. Put shortly: as §3
Data set [7] deals with RAW264.7. Nature of the data set: Inhibition of LPS-stimulated microsomal prostaglandin E synthase 1 expression at 10 uM in mouse RAW264.7 cells by Western blot. The format is functional, cell-based. In a few lines: as §4
Data set [8] has as its system RAW264.7. Nature of the data set: Inhibition of LPS-stimulated COX2 expression in mouse RAW264.7 cells at 10 uM by Western blot. In kind it is functional, cell-based. Put shortly:
as §4

For the compound `O=C1OC(O)C(c2cccc(-c3ccc(Oc4ccccc4)cc3)c2)=C1Br` (stereo not drawn), the inhibition came to 2.4% in data set [1], 5.3% in the data set with Apis mellifera, 5.8% in the data set with Naja naja and 0% in the data set filed under Sus scrofa. In the data set on RAW264.7 [2], this compound registered an inhibition at 10 µM of 51%. Moreover, the Cytotoxicity in the data set with RAW264.7 [3] turned out to be 0%.

As to `CCCCc1ccc(C2=C(c3ccc(-c4ccc(CCCC)cc4)cc3)C(O)OC2=O)cc1` (stereo not drawn), the Activity entry in the data set on RAW264.7 [4] is “Dose-dependent effect”. Moreover, the inhibition amounted to 4.4% in [1], 2.8% with Apis mellifera, 2.6% in the data set with Naja naja and 0% in the data set filed under Sus scrofa. Besides, in the data set on RAW264.7 [5], the outcome was inactive. Besides, in the data set on RAW264.7 [2], the inhibition at 10 µM came to 58.7%. In the data set on RAW264.7 [6], this compound returned a 50% inhibitory concentration (IC50) of 4590 nM. In addition, in the data set with RAW264.7 [3], the Cytotoxicity was 0%.

With `O=C1OC(O)C(c2cccc(-c3csc4ccccc34)c2)=C1Br` (stereo not drawn), the inhibition in [1] came to 30%; in the data set on Apis mellifera it was 13.9%; with Naja naja, 11.7%; in the data set filed under Sus scrofa it was 28.6%. In the data set on RAW264.7 [2], this compound gave an inhibition at 10 µM of 33.6%. The Cytotoxicity in the data set on RAW264.7 [3] amounted to 0%.

In the case of `O=C1OC(O)C(c2cccc(-c3ccc(Oc4ccccc4)cc3)c2)=C1c1cccc(-c2ccc(Oc3ccccc3)cc2)c1` (stereo not drawn), the inhibition worked out at 10.6% in data set [1], 6% in the data set on Apis mellifera, 16.6% in the data set with Naja naja and 10.2% in the data set filed under Sus scrofa. This compound also displayed an inhibition at 10 µM in the data set on RAW264.7 [2] of 22.2%. Moreover, the Cytotoxicity with RAW264.7 [3] is listed as 0%.

As to `O=C1OC(O)C(c2cccc(-c3ccc4ccccc4c3)c2)=C1Br` (stereo not drawn), the inhibition (in data set [1]; with Apis mellifera; in the data set on Naja naja; in the data set listed under Sus scrofa) was 0% in each case. Moreover, the inhibition at 10 µM with RAW264.7 [2] is 66.8%. The compound also showed a Cytotoxicity in the data set on RAW264.7 [3] of 18.6%.

Regarding `O=C1OC(O)C(c2cccc(-c3ccc4ccccc4c3)c2)=C1c1ccc2ccccc2c1` (stereo not drawn), in the data set on RAW264.7 [4], the Activity entry is “Dose-dependent effect”. For the same compound, the inhibition was found to be 14.8% in data set [1], 2.8% in the data set on Apis mellifera, 2% in the data set on Naja naja and 0% in the data set listed under Sus scrofa. Also, the result with RAW264.7 [5] was inactive. Also, testing at 10 µM with RAW264.7 [2] gave an inhibition of 79.6%. This compound also gave an IC50 in the data set with RAW264.7 [6] of 840 nM. In the data set with RAW264.7 [3], this compound registered a Cytotoxicity of 8.6%.

As for `O=C1OC(O)C(c2ccc(-c3ccc(-c4ccccc4)cc3)cc2)=C1Br` (stereo not drawn), in the data set on RAW264.7 [4], the Activity result is “Dose-dependent effect”. In addition, the inhibition in data set [1] was found to be 12.1%; in the data set with Apis mellifera it was 0%; with Naja naja, 0%; in the data set listed under Sus scrofa, 0%. Besides, in the data set on RAW264.7 [5], the result was inactive. Further, the inhibition at 10 µM with RAW264.7 [2] is 73.1%. In the data set with RAW264.7 [6], the half-maximal inhibitory concentration (IC50) turned out to be 3610 nM. Also, the Cytotoxicity with RAW264.7 [3] came out at 1.2%.

With `C[C@@H]1C[C@H]2[C@@H]3CCC4=CC(=O)C=C[C@]4(C)[C@@]3(F)[C@@H](O)C[C@]2(C)[C@@]1(O)C(=O)CO`, the outcome in the data set on RAW264.7 [7] and in the data set on RAW264.7 [8] was Active.

For `CCCCc1ccc(-c2ccc(C3=C(Br)C(=O)OC3O)cc2)cc1` (stereo not drawn), in the data set with RAW264.7 [4], the Activity result is “Dose-dependent effect”. The inhibition in data set [1] worked out at 0%; in the data set with Apis mellifera, 3.5%; with Naja naja it was 0%; in the data set listed under Sus scrofa, 0%. For the same compound, the result in the data set with RAW264.7 [5] was inactive. In the data set on RAW264.7 [2], testing at 10 µM gave an inhibition of 62.2%. Also, in the data set on RAW264.7 [6], the IC50 is 2240 nM. This compound also came in with a Cytotoxicity in the data set with RAW264.7 [3] of 5.5%.

The compound `O=C1OC(O)C(c2csc3ccccc23)=C1Br` (stereo not drawn) showed an inhibition at 10 µM in the data set on RAW264.7 [2] of 72.2%. Besides, the midpoint of inhibition in the data set with RAW264.7 [6], the IC50, lay at 1800 nM. In the data set on RAW264.7 [3], this compound gave a Cytotoxicity of 0%.

As for `CCc1c(CC(N)=O)c2cc(OCCCP(=O)(O)O)ccc2n1Cc1ccccc1`, the inhibition in [1] came to 96.3%; with Apis mellifera, 2.4%; in the data set with Naja naja it was 7.9%; in the data set filed under Sus scrofa it was 36.9%.

For `O=C1OC(O)C(c2cccc(-c3csc4ccccc34)c2)=C1c1cccc(-c2csc3ccccc23)c1` (stereo not drawn), the Activity entry with RAW264.7 [4] is “Dose-dependent effect”. Also, the inhibition is 2.4% in data set [1], 4% in the data set on Apis mellifera, 3.6% with Naja naja and 8.3% in the data set filed under Sus scrofa. Moreover, the outcome in the data set with RAW264.7 [5] was inactive. The compound further registered an inhibition at 10 µM in the data set on RAW264.7 [2] of 69.2%. The same compound gave a half-maximal inhibitory concentration (IC50) in the data set on RAW264.7 [6] of 3230 nM. Moreover, the Cytotoxicity in the data set on RAW264.7 [3] is reported as 4.1%.

The inhibition is the share of the control response that was lost under treatment. Usually IC50 stands for the concentration at which inhibition is half-maximal. Lower therefore signals inhibition by little substance.
